Compound activity: PubChem BioAssay, several laboratories
Shown are actives, neighbours in structure and some others; about 0.48% of the full set was active somewhere.
procasp7 counter: activates human procaspase-7, counter-screen for procaspase-3 activators. P55210. recombinant procaspase-7, Ac-DEVD-pNA absorbance 405 nm; D23A/D198A/D206A triple mutant, cannot self-cleave; scale: DMSO 0, 5 µM enzyme 100. activation, % at 8.5 µM. hit rate 0.093% among 330,000;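 active = percent activation above the screen-wide mean plus 3 SD, cut at about 25% in these data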
Target sequence (P55210 whole entry D23A/D198A/D206A): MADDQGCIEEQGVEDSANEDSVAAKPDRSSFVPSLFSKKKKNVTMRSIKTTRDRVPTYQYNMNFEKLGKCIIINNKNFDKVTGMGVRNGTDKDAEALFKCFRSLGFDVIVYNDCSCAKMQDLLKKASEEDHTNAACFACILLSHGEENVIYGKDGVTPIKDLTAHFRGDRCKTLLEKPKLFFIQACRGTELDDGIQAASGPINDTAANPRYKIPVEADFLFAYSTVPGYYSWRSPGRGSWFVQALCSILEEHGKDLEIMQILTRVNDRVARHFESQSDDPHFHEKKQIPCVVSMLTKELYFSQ
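Test system: Procaspase-7 triple mutant (PC-7 D3A). Also added: Ac-DEVD-pNA substrate, 400 µM as added. Schedule: 1 h enzyme–compound preincubation and 2 h substrate reaction, both 25 °C. Signal: p-Nitroaniline absorbance at 405 nm, read at 0 and 120 min. Control set: low DMSO alone, high DMSO plus 5 µM PC-7.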
Rce1 inh: yeast Ras-converting enzyme inhibition. calls only. Q03530. AID 2563. yeast membranes, quenched prenylated peptide cleavage fluorescence. hit rate 0.27% among 290,000;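 active = fall in fluorescence gain of 50% or more versus controls, with final raw signal at or below 3038400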
PolyA inh: yeast polyadenylation inhibition; S. cerevisiae SKY197-pL101 polyadenylation reporter, beta-gal luminescence; efflux-impaired pdr1/pdr3 knockout yeast; score 100 = 6 SD above DMSO; AID 1875; activity score, % at 12 µM; hit rate 0.02% among 300,000;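 active = lowest replicate activity score at least 50, where 100 means six control SD above control mean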;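 also: yeast exposed to compound for 9 h at 30 °C; higher score means more reporter readthrough which indicates perturbed polyadenylation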
procasp3 activ: procaspase-3 (human) activation. P42574. recombinant procaspase-3 D3A, Ac-DEVD-pNA absorbance 405 nm. activation, % at 8.5 µM. hit rate 0.11% among 330,000;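 active = activation above the mean of all tested compounds plus 3 SD, cut at about 21% in these data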
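Compound: 8.5 µM single point, 0.8% DMSO / Material: Autoprocessing-dead procaspase-3 D3A mutant enzyme / Timing: 1 h preincubation plus 2 h reaction at 25 °C / Medium: Zinc-free HEPES/NaCl buffer with 0.01% Triton X-100 at pH 7.4 / Technique: 405 nm absorbance of p-nitroaniline, reads at 0 and 120 min / Repeats: one well per compound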
Bfl-1 A1 inh: inhibitors of the anti-apoptotic protein A1, read as caspase activation; MEF A1-2A-BIM cells, Caspase-Glo 3/7 luminescence, 3 h; percent of clofoctol response, vehicle zero; caspase activation, % (test concentration not listed); hit rate 0.066% among 330,000;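 active = over half of replicate activation scores above 10%, or exactly half above 10 with the replicate mean above 10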
Of the large screens only hits and unclear results are named; the others gave an inactive call.

COc1cc(C2CC(=O)Oc3c(C(CCN4CCOCC4)c4ccc(N(C)C)cc4)c(OC)cc(OC)c32)cc(OC)c1OC (centres undefined)	PolyA inh 58
COc1ccc(S(=O)(=O)NC(N)=NCCc2ccccc2)cc1	none (no result: PolyA inh)
O=C(c1cnc(Cl)c(Cl)c1)N1CCC(Cc2ccccc2)CC1	Rce1 inh active
O=C1NC(c2ccc(Br)cc2)Nc2ccccc21 (centres undefined)	Rce1 inh active
Cc1ccc(-c2cc(C)nc3ncnn23)cc1	none
Cc1nc(Nc2ccncc2)c2oc3ccccc3c2n1	none
CC(C)C[C@H](NC(=O)c1nc[nH]c1C(=O)N1CCNCC1)C(=O)OCc1ccccc1	Rce1 inh active
CC(C)=CCc1c(O)cc2c(=O)c3ccc(O)cc3oc2c1O	none
CC(=O)c1c(C)nc2ccc(Cl)cn12	none
CCN(CC)c1ccc(/C=N/NC(=O)c2cccc(S(=O)(=O)Nc3ccccc3OC)c2)cc1	none
COc1cccc(C2CC(c3ccc(Br)cc3)=NN2C(=O)c2ccncc2)c1OC (centres undefined)	Rce1 inh active
COc1cc(-c2nc3ccccn3c2/N=C/c2ccccc2)ccc1O	Rce1 inh active
Cc1ccc(NC(=O)c2ccc(N/N=C/c3cccc(O)c3)c([N+](=O)[O-])c2)cc1	Bfl-1 A1 inh 36
CCOc1ccc(-n2c(SCC(=O)Nc3cc(C)on3)nc3c(c2=O)SCC3)cc1	none
CCOc1cccc(-c2nn(-c3ccccc3)cc2/C=C(/C#N)C(=O)NCCCn2ccnc2)c1	Rce1 inh active
CC1=C/C(=N\OS(=O)(=O)c2ccccc2)C(C)=CC1=O	Bfl-1 A1 inh 17 (no result: Rce1 inh, PolyA inh)
Cc1ccc(-n2nc3ccc(N)cc3n2)cc1	none
CCn1cc(C(=O)NCCN(C)C)c(=O)c2cc(F)c(N3CCN(C)CC3)cc21	Rce1 inh active
CCOc1cc(/C=C\[N+](=O)[O-])ccc1OCC(=O)Nc1ccccc1C	Bfl-1 A1 inh 31
C=CCNc1sc(C(=O)c2ccc(C)cc2)c(N)c1C#N	none
Cc1cc2cc(C(=O)N3CCc4c([nH]c5ccccc45)C3c3ccccn3)ccc2o1 (centres undefined)	Rce1 inh active
COc1ccc(C2SCC(=O)N2c2c(C)n(C)n(-c3ccccc3)c2=O)cc1OC (centres undefined)	PolyA inh 67
COc1nc(-c2ccccc2)ccc1-c1noc(-c2ccccc2F)n1	Rce1 inh active
NS(=O)(=O)c1ccc(-c2ccc(/C=C3\C(=O)Nc4ccccc43)o2)cc1	none
CS/C(=N\S(=O)(=O)c1cccs1)Nc1cccc(Cl)c1C	PolyA inh 86
COc1ccccc1N1CCN(C(=O)c2cc3c(s2)-c2ccccc2OC3)CC1	none
Nc1nc(CCOc2ccc(F)cc2)cs1	none (no result: procasp7 counter, procasp3 activ, Bfl-1 A1 inh)
COc1ccc(C(=O)/C=C/c2ccc(OC)cc2OC)c(O)c1	Rce1 inh active
O=C(NCc1ccccc1)C(=O)NCC1OCCN1C(=O)c1ccc(Cl)cc1 (centres undefined)	none
COc1cc(CN2CCN(C(=O)c3ccccc3F)CC2)cc(OC)c1OC	none (no result: procasp7 counter, procasp3 activ)
C=CC[N+]1(CC=C)CCOCC1	Bfl-1 A1 inh 8.6
Cc1ccc(S(=O)(=O)Nc2ccccc2C(=O)NCC2CCCO2)cc1 (centres undefined)	Rce1 inh active
Oc1ccc(-c2nc3ccccn3c2NCc2ccco2)cc1	Rce1 inh active, PolyA inh inconclusive
CC1CN(C(=O)CCNC(=O)c2ccc(Cl)cc2)CC(C)O1 (centres undefined)	none
COc1ccccc1NC(=O)c1ccccc1C(=O)Nc1ccccc1OC	none
C[C@@]12CCC=C[C@H]1[C@H](c1ccc3ccccc3c1/C=C/c1ccccc1)N(Cc1ccccc1)C2=O	none
O=C(Nc1ccccc1)n1ccc(-c2ccc(-n3ccnc3)cc2)n1	Rce1 inh active
OC(CN1CCN(c2ccccc2Cl)CC1)c1ccccc1 (centres undefined)	none
COC(=O)c1ccc2c(=O)n(Cc3ccco3)c(SCC(=O)Nc3ccc(C)c(Cl)c3)nc2c1	Bfl-1 A1 inh 17
O=c1cc(O)c2ccc(O)cc2o1	none
Cc1nc(NC(=O)COC(=O)C2CC2C)c(Cl)cc1Cl (centres undefined)	none (no result: Rce1 inh, PolyA inh)
O=C(O)C1Sc2[nH]c(=O)sc2C2c3ccc(O)cc3OC(=O)C12 (centres undefined)	Rce1 inh active (no result: PolyA inh)
